Reference: ChEMBL document CHEMBL1138602, “Discovery of sodium 6-[(5-chloro-2-{[(4-chloro-2-fluorophenyl)methyl]oxy}phenyl)methyl]-2-pyridinecarboxylate (GSK269984A) an EP(1) receptor antagonist for the treatment of inflammatory pain” (Bioorg Med Chem Lett, 2009)
Values belong to the molecule of their own block, whether it stands above or below them.

Experiments:
[1] = Selectivity for human recombinant EP1 receptor over DP1
[2] = test system: Rattus norvegicus; experiment: […] activity against complete Freund's adjuvant-induced inflammatory pain in rat assessed as reversal of hypersensitivity at 10 mg/kg, po administered 23 hrs post-adjuvant challenge measured after 1 hr; assay type: functional
Procedure, shortened: (§1)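 Rats given adjuvant by intraplantar injection; oral dosing at 1, 3 and 10 mg/kg 23 h later. Hypersensitivity assessed by weight-bearing 1 h post-dose. ED50 derived across doses.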

[3] = test system: Brain; experiment: (§2) Drug level in brain of complete Freund's adjuvant-induced rat inflammatory pain model at 10 mg/kg, po administered after 23 hrs of adjuvant challenge measured after 1 hr; assay type: ADME, organism-based; parameters: dose 10 mg/kg, route oral; conditions: in vivo, 1 h
Procedure, shortened: (§3)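 CFA rat study: oral doses of 1, 3 or 10 mg/kg given 23 h after intraplantar adjuvant, samples 1 h post-dose. Blood values are the mean from seven animals. Brain values are the mean from three animals.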

[4] = molecular target: T1, Prostaglandin E2 receptor EP1 subtype (Homo sapiens, UniProt P34995); experiment: Displacement of [3H]PGE2 from human EP1 receptor expressed in CHO cells; assay type: cell-based
T1 sequence (P34995 whole entry): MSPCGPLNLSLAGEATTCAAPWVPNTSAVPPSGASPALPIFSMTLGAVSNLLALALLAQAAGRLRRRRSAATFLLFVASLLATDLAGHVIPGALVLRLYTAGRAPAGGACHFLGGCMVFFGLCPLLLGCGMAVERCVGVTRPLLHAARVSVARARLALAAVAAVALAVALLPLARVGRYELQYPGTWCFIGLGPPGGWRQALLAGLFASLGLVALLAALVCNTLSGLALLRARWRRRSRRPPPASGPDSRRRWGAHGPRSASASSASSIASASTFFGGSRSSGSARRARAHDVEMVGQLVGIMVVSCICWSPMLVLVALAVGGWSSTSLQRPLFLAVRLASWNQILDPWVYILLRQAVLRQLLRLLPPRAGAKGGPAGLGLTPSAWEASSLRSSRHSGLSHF
Procedure, shortened: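 Radioligand binding with [3H]-PGE2 in CHO cells overexpressing human EP1 receptor. Values are the mean of at least three experiments with standard deviations.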

[5] = molecular target: Cytochrome P450 2D6 (Homo sapiens, UniProt P10635); experiment: Inhibition of human CYP2D6; assay type: ADME
Procedure, shortened: (§4)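 Inhibition of metabolism of fluorometric substrates (Cypex protocol); IC50 values are the mean of three experiments ± standard deviation.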

[6] = Ratio of drug level in brain to blood in complete Freund's adjuvant-induced rat inflammatory pain model at 3 mg/kg, po administered after 23 hrs of adjuvant challenge measured after 1 hr; assay type: ADME, organism-based; parameters: dose 3 mg/kg, route oral; conditions: brain and blood
Procedure, shortened: (§5)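 Rat CFA inflammatory pain model: oral dosing at 1, 3 or 10 mg/kg 23 h after intraplantar adjuvant; blood and brain sampled 1 h post-dose from the same animal; Br:Bl ratio is the mean from three animals.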

[7] = Drug level in brain of complete Freund's adjuvant-induced rat inflammatory pain model at 3 mg/kg, po administered after 23 hrs of adjuvant challenge measured after 1 hr; assay type: ADME, organism-based; parameters: dose 3 mg/kg, route oral; conditions: read-out: Drug uptake; procedure, shortened: as §3
[8] = molecular target: Cytochrome P450 2C9 (Homo sapiens, UniProt P11712); experiment: Inhibition of human CYP2C9; assay type: ADME; procedure, shortened: as §4
[9] = test system: Rattus norvegicus; experiment: […] activity against complete Freund's adjuvant induced inflammatory pain in po dosed rat assessed as reversal of hypersensitivity post-adjuvant challenge after 1 hr; assay type: functional; procedure, shortened: as §1
[10] = molecular target: T2, Cytochrome P450 3A4 (Homo sapiens, UniProt P08684); experiment: Inhibition of human CYP3A4 using PPR substrate; assay type: ADME
[11] = Ratio of drug level in brain to blood in complete Freund's adjuvant-induced rat inflammatory pain model at 1 mg/kg, po administered after 23 hrs of adjuvant challenge measured after 1 hr; assay type: ADME, organism-based; parameters: dose 1 mg/kg, route oral; conditions: brain and blood; procedure, shortened: as §5
[12] = molecular target: T1, Prostaglandin E2 receptor EP1 subtype; experiment: Antagonist activity at human recombinant EP1 receptor expressed in CHO cells assessed as inhibition of PGE2-mediated intracellular calcium mobilization by FLIPR method; assay type: functional, cell-based
Procedure, shortened: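 CHO cells recombinantly overexpressing human EP1 receptor; antagonism measured as block of PGE2-mediated intracellular Ca2+ mobilization. Values are the mean of at least three experiments with standard deviations.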

[13] = Drug level in brain of complete Freund's adjuvant-induced rat inflammatory pain model at 1 mg/kg, po administered after 23 hrs of adjuvant challenge measured after 1 hr; assay type: ADME, organism-based; parameters: dose 1 mg/kg, route oral; conditions: read-out: Drug uptake; procedure, shortened: as §3
[14] = Ratio of drug level in brain to blood in complete Freund's adjuvant-induced rat inflammatory pain model at 10 mg/kg, po administered after 23 hrs of adjuvant challenge measured after 1 hr; assay type: ADME, organism-based; parameters: dose 10 mg/kg, route oral; conditions: brain and blood; procedure, shortened: as §5
[15] = Drug level in blood of complete Freund's adjuvant-induced rat inflammatory pain model at 10 mg/kg, po administered after 23 hrs of adjuvant challenge measured after 1 hr; assay type: ADME, organism-based; parameters: dose 10 mg/kg, route oral; conditions: read-out: Drug uptake; procedure, shortened: as §3
[16] = as §2; assay type: ADME, organism-based; parameters: dose 10 mg/kg, route oral; conditions: brain, read-out: Drug uptake; procedure, shortened: as §3
[17] = Drug level in blood of complete Freund's adjuvant-induced rat inflammatory pain model at 3 mg/kg, po administered after 23 hrs of adjuvant challenge measured after 1 hr; assay type: ADME, organism-based; parameters: dose 3 mg/kg, route oral; conditions: read-out: Drug uptake; procedure, shortened: as §3
[18] = molecular target: T3, Cytochrome P450 1A2 (Homo sapiens, UniProt P05177); experiment: Inhibition of human CYP1A2; assay type: ADME; procedure, shortened: as §4
T3 sequence (P05177 whole entry): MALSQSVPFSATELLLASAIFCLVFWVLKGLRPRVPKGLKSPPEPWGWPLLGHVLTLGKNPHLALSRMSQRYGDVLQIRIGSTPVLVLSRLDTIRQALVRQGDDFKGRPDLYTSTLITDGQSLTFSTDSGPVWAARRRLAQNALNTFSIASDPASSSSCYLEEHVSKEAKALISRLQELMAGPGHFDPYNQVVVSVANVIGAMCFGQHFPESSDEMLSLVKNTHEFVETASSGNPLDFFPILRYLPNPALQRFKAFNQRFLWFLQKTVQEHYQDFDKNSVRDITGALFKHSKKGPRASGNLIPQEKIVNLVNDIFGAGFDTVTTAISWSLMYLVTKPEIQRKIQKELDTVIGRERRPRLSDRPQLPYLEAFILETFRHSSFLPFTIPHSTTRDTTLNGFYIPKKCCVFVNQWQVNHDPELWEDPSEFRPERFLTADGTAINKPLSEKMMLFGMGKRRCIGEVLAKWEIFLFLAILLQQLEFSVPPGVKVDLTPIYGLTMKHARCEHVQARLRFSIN

[19] = molecular target: Cytochrome P450 2C19 (Homo sapiens, UniProt P33261); experiment: Inhibition of human CYP2C19; assay type: ADME; procedure, shortened: as §4
[20] = molecular target: T2, Cytochrome P450 3A4; experiment: Inhibition of human CYP3A4 using DEF substrate; assay type: ADME
[21] = Drug level in blood of complete Freund's adjuvant-induced rat inflammatory pain model at 1 mg/kg, po administered after 23 hrs of adjuvant challenge measured after 1 hr; assay type: ADME, organism-based; parameters: dose 1 mg/kg, route oral; conditions: read-out: Drug uptake; procedure, shortened: as §3
[22] = Lipophilicity, log D at pH 7.4; assay type: physicochemical; conditions: buffer
[23] = Metabolic stability in human liver microsomes assessed as compound turnover after 30 mins; assay type: ADME, Microsome; conditions: read-out: Stability
[24] = Metabolic stability in rat liver microsomes assessed as compound turnover after 30 mins; assay type: ADME, Microsome; conditions: read-out: Stability

Cytochrome P450 2C9, sequence (P11712 whole entry): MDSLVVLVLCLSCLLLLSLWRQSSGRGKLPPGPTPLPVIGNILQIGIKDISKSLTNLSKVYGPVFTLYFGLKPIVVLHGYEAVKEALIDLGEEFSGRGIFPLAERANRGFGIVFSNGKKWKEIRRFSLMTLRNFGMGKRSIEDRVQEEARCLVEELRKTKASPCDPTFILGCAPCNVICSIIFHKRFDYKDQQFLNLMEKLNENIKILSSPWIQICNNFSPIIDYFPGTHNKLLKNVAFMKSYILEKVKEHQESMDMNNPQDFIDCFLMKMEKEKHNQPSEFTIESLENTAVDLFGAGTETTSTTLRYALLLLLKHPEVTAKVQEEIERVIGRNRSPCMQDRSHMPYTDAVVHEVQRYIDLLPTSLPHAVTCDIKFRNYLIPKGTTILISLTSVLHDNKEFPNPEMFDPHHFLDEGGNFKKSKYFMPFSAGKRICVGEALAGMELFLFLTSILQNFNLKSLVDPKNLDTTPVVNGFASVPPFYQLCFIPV
Cytochrome P450 2D6, sequence (P10635 whole entry): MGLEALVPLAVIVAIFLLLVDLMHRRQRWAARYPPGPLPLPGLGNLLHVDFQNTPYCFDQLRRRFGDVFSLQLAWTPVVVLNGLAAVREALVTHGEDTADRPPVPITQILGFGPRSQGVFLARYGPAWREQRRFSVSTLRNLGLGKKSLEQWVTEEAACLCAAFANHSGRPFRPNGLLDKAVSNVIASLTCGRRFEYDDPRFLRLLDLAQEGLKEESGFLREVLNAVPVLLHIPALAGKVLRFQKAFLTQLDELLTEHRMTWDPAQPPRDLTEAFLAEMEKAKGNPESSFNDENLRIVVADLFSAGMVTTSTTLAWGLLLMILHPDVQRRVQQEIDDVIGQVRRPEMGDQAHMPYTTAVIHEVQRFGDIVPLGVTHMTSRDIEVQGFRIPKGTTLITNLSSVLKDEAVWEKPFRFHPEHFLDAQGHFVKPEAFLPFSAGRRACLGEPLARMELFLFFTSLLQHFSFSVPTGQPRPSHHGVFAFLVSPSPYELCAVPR
Cytochrome P450 2C19, sequence (P33261 whole entry): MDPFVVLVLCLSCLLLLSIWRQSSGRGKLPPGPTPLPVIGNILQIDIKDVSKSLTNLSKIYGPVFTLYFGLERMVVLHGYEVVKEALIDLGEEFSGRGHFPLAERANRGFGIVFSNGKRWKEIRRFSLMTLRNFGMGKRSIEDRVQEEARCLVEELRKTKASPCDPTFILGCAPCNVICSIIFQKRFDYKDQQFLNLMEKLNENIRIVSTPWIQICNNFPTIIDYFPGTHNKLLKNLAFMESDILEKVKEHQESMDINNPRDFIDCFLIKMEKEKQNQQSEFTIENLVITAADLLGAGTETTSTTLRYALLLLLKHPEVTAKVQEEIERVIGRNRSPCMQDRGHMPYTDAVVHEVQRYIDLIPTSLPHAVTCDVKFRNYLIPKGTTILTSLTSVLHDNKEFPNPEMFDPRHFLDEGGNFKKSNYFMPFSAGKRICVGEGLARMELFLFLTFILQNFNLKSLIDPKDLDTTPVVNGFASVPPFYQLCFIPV
T2 sequence (P08684 whole entry): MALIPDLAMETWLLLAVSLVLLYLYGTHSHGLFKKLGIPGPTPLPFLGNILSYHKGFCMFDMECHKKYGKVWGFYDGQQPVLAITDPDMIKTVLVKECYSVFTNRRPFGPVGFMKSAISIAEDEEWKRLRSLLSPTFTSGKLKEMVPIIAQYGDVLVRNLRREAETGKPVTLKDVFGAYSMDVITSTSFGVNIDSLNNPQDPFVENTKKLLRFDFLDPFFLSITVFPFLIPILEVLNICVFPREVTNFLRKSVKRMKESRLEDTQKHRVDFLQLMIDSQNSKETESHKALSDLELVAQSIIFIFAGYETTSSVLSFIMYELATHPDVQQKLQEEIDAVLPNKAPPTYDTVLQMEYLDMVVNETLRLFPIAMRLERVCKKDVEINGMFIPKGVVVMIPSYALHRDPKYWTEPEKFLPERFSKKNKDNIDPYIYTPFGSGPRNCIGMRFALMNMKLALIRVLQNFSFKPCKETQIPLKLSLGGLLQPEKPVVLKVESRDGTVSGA

Structure (SMILES): O=C(O)c1cccc(C2=C(c3cc(Cl)ccc3OCc3ccc(F)cc3F)CCC2)n1
fold change (FC) [1]: > 400

Structure (SMILES): O=C(O)c1cccc(Cc2cc(Cl)ccc2OCc2ccccc2F)n1
IC50 [4]: 79.4 nM

Structure (SMILES): O=C(O)c1cccc(Cc2cc(Cl)ccc2OCc2ccccc2Cl)n1
IC50 [4]: 39.8 nM

Structure (SMILES): O=C(O)c1cccc(Cc2cc(Cl)ccc2OCC2CCCCC2)n1
IC50 [4]: 100 nM

Structure (SMILES): O=C(O)c1cccc(Cc2cc(Cl)ccc2OCc2ccc(F)cc2)n1
IC50 [4]: 100 nM

Structure (SMILES): O=C(O)c1cccc(Cc2cc(Cl)ccc2OCC2CC2)n1
IC50 [4]: 200 nM

Structure (SMILES): O=C(O)c1cccc(Cc2cc(Cl)ccc2OCc2c(F)cc(F)cc2F)n1
IC50 [4]: 79.4 nM

Further molecules by falling IC50 [4], results first:

IC50 [4]: 39.8 nM
Structure (SMILES): O=C(O)c1cccc(Cc2cc(Cl)ccc2OCc2ccc(Cl)cc2)n1

IC50 [4]: 31.6 nM
Structure (SMILES): O=C(O)c1cccc(Cc2cc(Cl)ccc2OCC2CCCC2)n1

IC50 [4]: 25.1 nM
Structure (SMILES): O=C(O)c1cccc(Cc2cc(Cl)ccc2OCc2ccc(F)cc2F)n1

IC50 [5]: > 100000 nM
Kp at 1 h [6]: 0.3
concentration at 1 h [7]: 256 nM
IC50 [8]: 15000 nM
IC50 [10]: > 100000 nM
Kp at 1 h [11]: 0.31
Ki [12]: 100 nM
concentration at 1 h [13]: 93 nM
Kp at 1 h [14]: 0.31
concentration at 1 h [15]: 3010 nM
concentration at 1 h [16]: 1120 nM
concentration at 1 h [17]: 836 nM
IC50 [18]: 61000 nM
IC50 [19]: 28000 nM
IC50 [20]: 35000 nM
IC50 [4]: 12.6 nM
concentration at 1 h [21]: 346 nM
logD [22]: 2
Structure (SMILES): O=C([O-])c1cccc(Cc2cc(Cl)ccc2OCc2ccc(F)cc2Cl)n1.[Na+]
ED50 [9]: 5.6 mg/kg

IC50 [5]: > 50000 nM
metabolised at 0.5 h [23]: < 15%
IC50 [8]: 4800 nM
Ki [12]: 25.1 nM
IC50 [18]: 32000 nM
IC50 [19]: > 50000 nM
metabolised at 0.5 h [24]: < 15%
IC50 [4]: 10 nM
logD [22]: 2.6
Structure (SMILES): O=C(O)c1cccc(Cc2cc(Cl)ccc2OCc2ccc(Cl)cc2Cl)n1

Ratio [3]: < 0.05
IC50 [4]: 0.129 nM
Structure (SMILES): Cc1cc(C(=O)[O-])nn1Cc1cc(Br)ccc1OCc1ccc(Cl)cc1Cl.[Na+]
Activity [2]: 70%
